Legend:
Type in all cases: cell-based
Settings in all cases: Erythrocyte
[1] = compound: CCOC(=O)c1c(C)nc(N2CCN(S(=O)(=O)c3ccc(NC(C)=O)c(Cl)c3)CC2)nc1-c1ccc(OC)c(OC)c1; experiment: Non-competitive inhibition of AChE in human erythrocytes assessed as Km at 25 nM measured at 2 mins interval for 10 mins by Lineweaver-Burk plot analysis
In short: (§1)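 Human AChE kinetics in the Ellman DTNB assay. Inhibitor at 25, 50 and 100 nM, each with six ATCI concentrations, against an inhibitor-free series. Activity read every 2 min over 10 min. Km and Vmax from Michaelis–Menten non-linear regression; mechanism from Lineweaver–Burk plots; Ki from Dixon plot over four inhibitor concentrations and from slope/intercept replots. Triplicate.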

[2] = compound: CCOC(=O)c1c(C)nc(N2CCN(S(=O)(=O)c3ccc(NC(C)=O)c(Cl)c3)CC2)nc1-c1ccc(OC)c(OC)c1; experiment: Non-competitive inhibition of AChE in human erythrocytes assessed as Vmax at 25 nM measured at 2 mins interval for 10 mins by Lineweaver-Burk plot analysis; in short: as §1
[3] = compound: CCOC(=O)c1c(C)nc(N2CCN(S(=O)(=O)c3ccc(NC(C)=O)c(Cl)c3)CC2)nc1-c1ccc(OC)c(OC)c1; experiment: Non-competitive inhibition of AChE in human erythrocytes assessed as Vmax at 50 nM measured at 2 mins interval for 10 mins by Lineweaver-Burk plot analysis; in short: as §1
[4] = compound: CCOC(=O)c1c(C)nc(N2CCN(S(=O)(=O)c3ccc(NC(C)=O)c(Cl)c3)CC2)nc1-c1ccc(OC)c(OC)c1; experiment: Non-competitive inhibition of AChE in human erythrocytes assessed as Km at 100 nM measured at 2 mins interval for 10 mins by Lineweaver-Burk plot analysis; in short: as §1
[5] = compound: CCOC(=O)c1c(C)nc(N2CCN(S(=O)(=O)c3ccc(NC(C)=O)c(Cl)c3)CC2)nc1-c1ccc(OC)c(OC)c1; experiment: Non-competitive inhibition of AChE in human erythrocytes assessed as Vmax at 100 nM measured at 2 mins interval for 10 mins by Lineweaver-Burk plot analysis; in short: as §1
[6] = compound: CCOC(=O)c1c(C)nc(N2CCN(S(=O)(=O)c3ccc(NC(C)=O)c(Cl)c3)CC2)nc1-c1ccc(OC)c(OC)c1; experiment: Non-competitive inhibition of AChE in human erythrocytes assessed as Km at 50 nM measured at 2 mins interval for 10 mins by Lineweaver-Burk plot analysis; in short: as §1

B1: Acetylcholinesterase (Homo sapiens), P22303 (protein)
chain: MRPPQCLLHTPSLASPLLLLLLWLLGGGVGAEGREDAELLVTVRGGRLRGIRLKTPGGPVSAFLGIPFAEPPMGPRRFLPPEPKQPWSGVVDATTFQSVCYQYVDTLYPGFEGTEMWNPNRELSEDCLYLNVWTPYPRPTSPTPVLVWIYGGGFYSGASSLDVYDGRFLVQAERTVLVSMNYRVGAFGFLALPGSREAPGNVGLLDQRLALQWVQENVAAFGGDPTSVTLFGESAGAASVGMHLLSPPSRGLFHRAVLQSGAPNGPWATVGMGEARRRATQLAHLVGCPPGGTGGNDTELVACLRTRPAQVLVNHEWHVLPQESVFRFSFVPVVDGDFLSDTPEALINAGDFHGLQVLVGVVKDEGSYFLVYGAPGFSKDNESLISRAEFLAGVRVGVPQVSDLAAEAVVLHYTDWLHPEDPARLREALSDVVGDHNVVCPVAQLAGRLAAQGARVYAYVFEHRASTLSWPLWMGVPHGYEIEFIFGIPLDPSRNYTAEEKIFAQRLMRYWANFARTGDPNEPRDPKAPQWPPYTAGAQQYVSLDLRPLEVRRGLRAQACAFWNRFLPKLLSATDTLDEAERQWKAEFHRWSSYMVHWKNQFDHYSKQDRCSDL
[1]
  Km: 0.0772 µM
[2]
  Vmax: 7.2 U/min
[3]
  Vmax: 6.52 U/min
[4]
  Km: 0.0965 µM
[5]
  Vmax: 5.54 U/min
[6]
  Km: 0.0852 µM

— ChEMBL document CHEMBL4732210, “Discovery of new phenyl sulfonyl-pyrimidine carboxylate derivatives as the potential multi-target drugs with effective anti-Alzheimer's action: Design, synthesis, crystal structure and in-vitro biological evaluation” (Eur J Med Chem, 2021)
